This is an account of results in paper PMC3210412 (Biochemical pharmacology, 2011).

In series [1] the target is T1, ERβ (Homo sapiens, UniProt Q92731). The series is described as follows: Competitive ligand binding assay.
In the next series the test system is FLuc reporter transcript. The series is described as follows: RT-PCR of firefly luciferase. It is filed as cell-based. To be noted: 1 μM cosmosiin vs 1 nM E2, 4 and 24 hr; both cell lines.
Series [2] has as its target T2, ERα (Homo sapiens, UniProt P03372).
T2 sequence (P03372 1-595): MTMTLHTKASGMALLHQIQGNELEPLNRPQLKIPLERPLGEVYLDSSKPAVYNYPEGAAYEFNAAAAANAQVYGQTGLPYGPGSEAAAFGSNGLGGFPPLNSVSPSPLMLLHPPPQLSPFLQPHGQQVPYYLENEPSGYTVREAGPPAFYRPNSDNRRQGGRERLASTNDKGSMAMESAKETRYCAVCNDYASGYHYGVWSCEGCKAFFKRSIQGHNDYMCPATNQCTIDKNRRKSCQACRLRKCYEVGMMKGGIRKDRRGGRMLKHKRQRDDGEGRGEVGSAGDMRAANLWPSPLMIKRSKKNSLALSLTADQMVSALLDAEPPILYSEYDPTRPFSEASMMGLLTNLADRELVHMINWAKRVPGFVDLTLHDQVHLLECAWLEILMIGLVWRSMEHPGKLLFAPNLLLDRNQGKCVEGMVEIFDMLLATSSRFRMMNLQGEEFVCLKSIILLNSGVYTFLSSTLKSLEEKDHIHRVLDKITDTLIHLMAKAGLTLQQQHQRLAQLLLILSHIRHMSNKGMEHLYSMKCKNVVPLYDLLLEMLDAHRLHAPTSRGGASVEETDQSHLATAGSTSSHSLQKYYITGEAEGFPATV
The series is described as follows: Competitive ligand binding assay. The note with it: read-out: IC50 ERα, unpublished data.

Another series concerns ERα/β and ERβ/β dimers. The series is described as follows: BRET dimerization assays. In kind it is cell-based. To be noted: unpublished data.
The target in series [3] is T2, ERα. The series is described as follows: Luciferase reporter assay in Hs578T-ERαLuc cells. In kind it is cell-based. The note with it: for luciferase induction in Hs578T-ERαLuc (in words): b31: 10 nM DPN or PPT, 24 hr.
The next series relates to C3 (ERβ target gene). The series is described as follows: qPCR of ERβ target gene C3 in Hs578T-ERβ cells. It is filed as cell-based. To be noted: 50 ng/mL Dox 48 hr, ligand 24 hr; cosmosiin 1 μM. Put shortly:
(§1)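 Cells were hormone-depleted for 3 days in phenol red-free DMEM/F12 + 10% charcoal-stripped FBS, split into 5% stripped serum, and induced with 50 ng/mL Dox for 48 hr. They were then treated with Dox plus test compound or 0.1% DMSO vehicle for 24 hr. Total RNA was extracted and assayed by qRT-PCR: ITGA6 in Hs578T-ERα cells, C3 and JAG1 in Hs578T-ERβ cells. There were three biological replicates, with two-tailed t-tests against control.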

The test system of the next series is ITGA6 (ERα target gene). The series is described as follows: qPCR of ERα target gene ITGA6 in Hs578T-ERα cells. It is filed as cell-based. The note with it: for ITGA6 expression in Hs578T-ERα cells at 1 μM: 1 μM ligand, 24 hr; for ITGA6 expression in Hs578T-ERα cells: ligand 24 hr, DPN 10 nM, liquiritigenin 100 nM. Put shortly:
as §1
For orientation: In qPCR the cycle at which signal appears reflects the starting amount.

Another series has as its system JAG1 (ERβ target gene). The series is described as follows: qPCR of ERβ target gene JAG1 in Hs578T-ERβ cells. In kind it is cell-based. The note with it: for JAG1 repression in Hs578T-ERβ cells: 50 ng/mL Dox 48 hr, ligand 24 hr; for JAG1 repression compared to E2, DPN or 1 μM liquiritigenin: 100 nM liquiritigenin, 1 μM cosmosiin. In a few lines: as §1
For series [4], the target named is T1, ERβ. The series is described as follows: Luciferase reporter assay in Hs578T-ERβLuc cells. It is filed as cell-based. To be noted: for luciferase induction in Hs578T-ERβLuc (in words): b31: 10 nM DPN or PPT, 24 hr, cosmosiin up to 10 μM. In general terms: In a reporter assay the amount or activity of a reporter protein is the signal.
The next series deals with T47D-KBLuc cells. To be noted: read-out: EC50, T47D-KBLuc cells; approximate; cited from earlier work.
In series [5] the target is T1, ERβ. The series is described as follows: pGL4.3xERE reporter in HEK293 cells transfected with full length ERβ. To be noted: 1 nM E2, 24 hr. In kind it is cell-based.
The conditions of series [6]: cited from earlier work.
Series [7] has as its target T2, ERα. The note with it: concentrations up to 2.5 μM; U2OS, HeLa or WAR5 prostate cancer cells transfected with ERα; cited from earlier work.
In series [8] the target is T2, ERα. The note with it: cited from earlier work.
Series [9] has as its target T2, ERα. To be noted: cited from earlier work. The source holds these as a separate data set.
The target in series [10] is T1, ERβ. To be noted: cited from earlier work.

T1 sequence (Q92731 whole entry): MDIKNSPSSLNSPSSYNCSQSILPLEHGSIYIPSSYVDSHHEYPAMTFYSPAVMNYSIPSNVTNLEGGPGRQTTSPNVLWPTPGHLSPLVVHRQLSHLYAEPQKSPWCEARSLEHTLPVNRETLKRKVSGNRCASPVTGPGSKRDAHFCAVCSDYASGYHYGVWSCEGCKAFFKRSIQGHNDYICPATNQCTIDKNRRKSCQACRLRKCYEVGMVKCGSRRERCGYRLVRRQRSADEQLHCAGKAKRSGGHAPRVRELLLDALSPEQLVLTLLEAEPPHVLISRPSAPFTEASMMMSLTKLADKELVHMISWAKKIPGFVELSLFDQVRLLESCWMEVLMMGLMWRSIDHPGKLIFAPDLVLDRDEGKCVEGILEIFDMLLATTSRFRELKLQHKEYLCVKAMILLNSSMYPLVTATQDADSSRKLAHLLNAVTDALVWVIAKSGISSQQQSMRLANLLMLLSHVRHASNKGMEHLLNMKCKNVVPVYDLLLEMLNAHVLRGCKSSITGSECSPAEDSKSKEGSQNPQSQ

As a reminder, the IC50 is the point on the concentration scale where inhibition reaches its midpoint. Consider `O=c1cc(-c2ccc(O)cc2)oc2cc(O[C@@H]3O[C@H](CO)[C@@H](O)[C@H](O)[C@H]3O)cc(O)c12` [Cosmosiin, apigenin 7-glucoside], for which the IC50 on ERβ [1] (read-out: IC50 ERβ, unpublished data) came out at 3300 nM. On ERβ [1] (unpublished data), the “higher binding affinity for ERβ” value is 3 fold. The “luciferase transcript level compared to E2” value in the series with FLuc reporter transcript was “did not induce luciferase expression to a greater extent than E2”. Besides, the IC50 at ERα [2] came out at 15900 nM. The “ER dimer induction (BRET)” value in the series with ERα/β and ERβ/β dimers was “selectively induces ERα/β and ERβ/β dimers”. Moreover, at ERα [3], the “luciferase induction in Hs578T-ERαLuc (in words)” value is recorded as “only slightly activated luciferase reporter expression”. Moreover, the “C3 expression in Hs578T-ERβ cells” value with C3 (ERβ target gene) is given as “induced C3 expression at 1 μM, but not to the same extent as E2”. The “ITGA6 expression in Hs578T-ERα cells at 1 μM” value in the series with ITGA6 (ERα target gene) is reported as “ITGA6 expression was induced”. Moreover, in the series with JAG1 (ERβ target gene), the “JAG1 repression in Hs578T-ERβ cells” value is recorded as “occurred to a similar degree” and the “JAG1 repression compared to E2, DPN or 1 μM liquiritigenin” value was “do not fully repress JAG1 expression”. For the same molecule, at ERβ [4], the “luciferase induction in Hs578T-ERβLuc (in words)” value is given as “induced luciferase expression to a much greater extent than E2”. Moreover, the “luciferase induction with ICI 182,780 co-treatment or without Dox” value on ERβ [4] (data not shown) is “did not induce luciferase expression in Dox-treated cells co-treated with ICI 182,780 or cells not treated with Dox”.

With `N#CC(Cc1ccc(O)cc1)c1ccc(O)cc1` (stereo not shown) [DPN, diarylpropionitrile], the “C3 expression in Hs578T-ERβ cells” value with C3 (ERβ target gene) was “capable of inducing C3 expression to a comparable level as E2”. For the same molecule, the “ITGA6 expression in Hs578T-ERα cells” value in the series with ITGA6 (ERα target gene) is given as “did not fully activate its expression”. In the series on JAG1 (ERβ target gene), the “JAG1 repression in Hs578T-ERβ cells” value is “occurred to a similar degree”.

Broadly, the EC50 is the midpoint of the concentration-response curve. Consider `C[C@]12CC[C@@H]3c4ccc(O)cc4CC[C@H]3[C@@H]1CC[C@@H]2O` [E2, 17β-estradiol], for which the 50% effective concentration (EC50) in the series with T47D-KBLuc cells was roughly 0.003 nM. The “C3 expression in Hs578T-ERβ cells” value with C3 (ERβ target gene) was “up-regulated in Hs578T-ERβ cells”. The “induction of luciferase, HEK293 + ERβ” value on ERβ [5] was 15 fold. For the same molecule, in the series on ITGA6 (ERα target gene), the “ITGA6 expression in Hs578T-ERα cells” value is “up-regulated”. For the same molecule, in the series with JAG1 (ERβ target gene), the “JAG1 repression in Hs578T-ERβ cells” value is recorded as “occurred to a similar degree”.

For `C=Cc1cc(O)cc2nc(-c3ccc(O)c(F)c3)oc12` [ERB-041], in [6], the “efficacy in rheumatoid arthritis trial” value was “did not improve arthritis symptoms” and the “tolerability in rheumatoid arthritis trial” value is listed as “well tolerated”.

Take `O=C1C[C@@H](c2ccc(O)cc2)Oc2cc(O)ccc21` [Liquiritigenin, liquiritigenin]: the “activation of ERα in transcriptional assays” value on ERα [7] was “minimal activation of ERα”. Besides, in the series with C3 (ERβ target gene), the “C3 expression in Hs578T-ERβ cells” value was “capable of inducing C3 expression to a comparable level as E2”. Further, in the series with ITGA6 (ERα target gene), the “ITGA6 expression in Hs578T-ERα cells at 1 μM” value is “ITGA6 expression was induced” and the “ITGA6 expression in Hs578T-ERα cells” value was “did not fully activate its expression”. Further, in the series with JAG1 (ERβ target gene), the “JAG1 repression in Hs578T-ERβ cells” value is “occurred to a similar degree” and the “JAG1 repression compared to E2, DPN or 1 μM liquiritigenin” value is “do not fully repress JAG1 expression”.

As to `CCCc1c(-c2ccc(O)cc2)nn(-c2ccc(O)cc2)c1-c1ccc(O)cc1` [PPT, propyl pyrazole triol], the “induction of estrogen responsive reporter, HELN-ERα cells” value on ERα [8] is recorded as “unable to induce an estrogen responsive reporter”. Besides, on ERα [3], the concentration giving a half-maximal response (EC50) is 0.016 nM and the “luciferase induction in Hs578T-ERαLuc (in words)” value was “selectively activated luciferase expression in Hs578T-ERαLuc”. Further, the “selectivity for ERα (EC50 comparison)” value at ERα [3] (Hs578T-ERαLuc vs Hs578T-ERβLuc) was roughly 1000 fold. Also, the “C3 expression in Hs578T-ERβ cells” value in the series with C3 (ERβ target gene) was “slightly induced C3 expression compared to DMSO”. Moreover, the “higher binding affinity for ERα compared to ERβ” value at ERα [9] is recorded as 400 fold. In addition, the “induction of estrogen responsive reporter, HEC-1 cells + ERβ” value on ERβ [10] was “unable to induce an estrogen responsive reporter”. Moreover, the “ITGA6 expression in Hs578T-ERα cells” value in the series with ITGA6 (ERα target gene) is given as “up-regulated”. For the same molecule, the “JAG1 repression in Hs578T-ERβ cells” value with JAG1 (ERβ target gene) was “had no effect on JAG1 repression”. For the same molecule, at ERβ [4], the EC50 is 26 nM, the “concentrations at which reporter is activated in Hs578T-ERβLuc” value is “greater than 100 nM” and the “luciferase induction in Hs578T-ERβLuc (in words)” value was “could not induce luciferase expression to the same extent as E2”.
